Converted amounts (≈) assume the structure as drawn.
How the values were obtained:
Clavispora lusitaniae [1] = assay: Antifungal activity against Candida lusitaniae 2446/I after 48 hrs by microdilution method; format: functional
In short: (§1)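 Yeasts held on Sabouraud dextrose agar. MIC by NCCLS M27-A broth microdilution in RPMI 1640 with L-glutamine, buffered with 0.165 M MOPS to pH 7.0. Compounds in DMSO (≤2% final), twofold dilutions 500–0.48. Final inoculum 5 × 10³ ± 0.2 cfu mL⁻¹. Incubated at 35 °C; absorbance at 540 nm read at 24 and 48 h. MIC is 80% growth inhibition versus control; run twice in duplicate.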

Candida albicans [2] = assay: Antifungal activity against Candida albicans ATCC 44859 after 24 hrs by microdilution method; format: functional; conditions: ATCC 44859, 24 h; in short: as §1
Aspergillus fumigatus [3] = assay: Antifungal activity against Aspergillus fumigatus 231 after 48 hrs by microdilution method; format: functional; conditions: Aspergillus fumigatus, 231, 48 h
In short: (§2)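 Filamentous strains held on Sabouraud dextrose agar. NCCLS M27-A broth microdilution in RPMI 1640 with L-glutamine and 0.165 M MOPS, pH 7.0. DMSO diluent ≤2% final; twofold dilutions 500–0.48. Inoculum 5 × 10³ ± 0.2 cfu mL⁻¹ final.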

Candida albicans [4] = assay: Antifungal activity against Candida albicans ATCC 90028 after 48 hrs by microdilution method; format: functional; conditions: ATCC 90028, 48 h; in short: as §1
Nakaseomyces glabratus [5] = assay: Antifungal activity against Candida glabrata 20/I after 24 hrs by microdilution method; format: functional; in short: as §1
Candida tropicalis [6] = assay: Antifungal activity against Candida tropicalis 156 after 24 hrs by microdilution method; format: functional; conditions: Candida tropicalis, 156, 24 h; in short: as §1
Candida parapsilosis [7] = assay: Antifungal activity against Candida parapsilosis ATCC 22019 after 48 hrs by microdilution method; format: functional; conditions: Lodderomyces parapsilosis, ATCC 22019, 48 h; in short: as §1
CCRF-CEM = assay: Cytostatic activity against human CCRF-CEM cells after 72 hrs by XTT assay; format: functional, cell-based; conditions: Homo sapiens, CCRF-CEM, 72 h; read-out: IC50
In short: (§3)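 Leukemia cells (L1210 ATCC CCL 219, CCRF-CEM ATCC CCL 119, HL-60 ATCC CCL 240) grown in 24-well plates in RPMI 1640 with fetal calf serum. Growth assessed 72 h after drug addition. Viability measured by XTT spectrophotometric assay; potency given as IC50.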

[8] = test system: Trichophyton mentagrophytes; assay: Antifungal activity against Trichophyton mentagrophytes 445 after 72 hrs by microdilution method; format: functional; conditions: Trichophyton mentagrophytes, 445, 72 h
In short: (§4)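 Dermatophyte held on Sabouraud dextrose agar. M27-A microdilution in MOPS-buffered (0.165 M, pH 7.0) RPMI 1640 with L-glutamine. DMSO ≤2% final; twofold dilutions 500–0.48. Inoculum 5 × 10³ ± 0.2 cfu mL⁻¹ final. Incubated at 35 °C; MIC read visually at 72 and 120 h as 80% inhibition of control growth; determined twice in duplicate.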

HeLa S3 = assay: Cytostatic activity against human HeLaS3 cells after 48 hrs by XTT assay; conditions: Homo sapiens, HeLa S3, 48 h; read-out: IC50
Pichia kudriavzevii [9] = assay: Antifungal activity against Candida krusei E28 after 24 hrs by microdilution method; format: functional; conditions: E28, 24 h; in short: as §1
Candida parapsilosis [10] = assay: Antifungal activity against Candida parapsilosis ATCC 22019 after 24 hrs by microdilution method; format: functional; conditions: Lodderomyces parapsilosis, ATCC 22019, 24 h; in short: as §1
Nakaseomyces glabratus [11] = assay: Antifungal activity against Candida glabrata 20/I after 48 hrs by microdilution method; format: functional; in short: as §1
Aspergillus fumigatus [12] = assay: Antifungal activity against Aspergillus fumigatus 231 after 24 hrs by microdilution method; format: functional; conditions: Aspergillus fumigatus, 231, 24 h; in short: as §2
Trichosporon beigelii [13] = assay: Antifungal activity against Trichosporon beigelii 1188 after 48 hrs by microdilution method; format: functional; conditions: Trichosporon beigelii, 1188, 48 h; in short: as §1
Trichosporon beigelii [14] = assay: Antifungal activity against Trichosporon beigelii 1188 after 24 hrs by microdilution method; format: functional; conditions: Trichosporon beigelii, 1188, 24 h; in short: as §1
Candida albicans [15] = assay: Antifungal activity against Candida albicans ATCC 44859 after 48 hrs by microdilution method; format: functional; conditions: ATCC 44859, 48 h; in short: as §1
Pichia kudriavzevii [16] = assay: Antifungal activity against Candida krusei E28 after 48 hrs by microdilution method; format: functional; conditions: E28, 48 h; in short: as §1
Pichia kudriavzevii [17] = assay: Antifungal activity against Candida krusei ATCC 6258 after 24 hrs by microdilution method; format: functional; conditions: ATCC 6258, 24 h; in short: as §1
Clavispora lusitaniae [18] = assay: Antifungal activity against Candida lusitaniae 2446/I after 24 hrs by microdilution method; format: functional; in short: as §1
HL-60 = assay: Cytostatic activity against human HL60 cells after 72 hrs by XTT assay; format: functional, cell-based; conditions: Homo sapiens, HL-60, 72 h; read-out: IC50; in short: as §3
Candida tropicalis [19] = assay: Antifungal activity against Candida tropicalis 156 after 48 hrs by microdilution method; format: functional; conditions: Candida tropicalis, 156, 48 h; in short: as §1
[20] = test system: Trichophyton mentagrophytes; assay: Antifungal activity against Trichophyton mentagrophytes 445 after 120 hrs by microdilution method; format: functional; conditions: Trichophyton mentagrophytes, 445, 120 h; in short: as §4
Lichtheimia corymbifera [21] = assay: Antifungal activity against Absidia corymbifera 272 after 48 hrs by microdilution method; format: functional; conditions: Lichtheimia corymbifera, 272, 48 h; in short: as §2
Lichtheimia corymbifera [22] = assay: Antifungal activity against Absidia corymbifera 272 after 24 hrs by microdilution method; format: functional; conditions: Lichtheimia corymbifera, 272, 24 h; in short: as §2
Pichia kudriavzevii [23] = assay: Antifungal activity against Candida krusei ATCC 6258 after 48 hrs by microdilution method; format: functional; conditions: ATCC 6258, 48 h; in short: as §1
Candida albicans [24] = assay: Antifungal activity against Candida albicans ATCC 90028 after 24 hrs by microdilution method; format: functional; conditions: ATCC 90028, 24 h; in short: as §1

Structure (SMILES) | MIC80 (Clavispora lusitaniae [1]) [µM] | MIC80 (Candida albicans [2]) [µM] | MIC80 (Aspergillus fumigatus [3]) [µM] | MIC80 (Candida albicans [4]) [µM] | MIC80 (Nakaseomyces glabratus [5]) [µM] | MIC80 (Candida tropicalis [6]) [µM] | MIC80 (Candida parapsilosis [7]) [µM] | MIC80 [8] [µM] | MIC80 (Pichia kudriavzevii [9]) [µM] | MIC80 (Candida parapsilosis [10]) [µM] | MIC80 (Nakaseomyces glabratus [11]) [µM] | MIC80 (Aspergillus fumigatus [12]) [µM] | MIC80 (Trichosporon beigelii [13]) [µM] | MIC80 (Trichosporon beigelii [14]) [µM] | MIC80 (Candida albicans [15]) [µM] | MIC80 (Pichia kudriavzevii [16]) [µM] | MIC80 (Pichia kudriavzevii [17]) [µM] | MIC80 (Clavispora lusitaniae [18]) [µM] | MIC80 (Candida tropicalis [19]) [µM] | MIC80 [20] [µM] | also measured
COC(=O)c1ccc(OCC2C=C(c3ccc(Br)cc3)C(=O)O2)cc1 (centres undefined) | 15.6 (≈ 6.3 µg/mL) | 0.48 (≈ 0.194 µg/mL) | 7.81 (≈ 3.15 µg/mL) | 7.81 (≈ 3.15 µg/mL) | 3.9 (≈ 1.57 µg/mL) | 15.6 (≈ 6.3 µg/mL) | 15.6 (≈ 6.3 µg/mL) | 3.9 (≈ 1.57 µg/mL) | 15.6 (≈ 6.3 µg/mL) | 15.6 (≈ 6.3 µg/mL) | 3.9 (≈ 1.57 µg/mL) | 3.9 (≈ 1.57 µg/mL) | 15.6 (≈ 6.3 µg/mL) | 7.81 (≈ 3.15 µg/mL) | 1.95 (≈ 0.786 µg/mL) | 15.6 (≈ 6.3 µg/mL) | 15.6 (≈ 6.3 µg/mL) | 7.81 (≈ 3.15 µg/mL) | 15.6 (≈ 6.3 µg/mL) | 3.9 (≈ 1.57 µg/mL) | IC50 (CCRF-CEM): 1.25 µM; IC50 (HeLa S3): 4.5 µM; IC50 (HL-60): 4.05 µM; MIC80 (Lichtheimia corymbifera [21]): 125 µM (≈ 50.4 µg/mL); MIC80 (Lichtheimia corymbifera [22]): 62.5 µM (≈ 25.2 µg/mL); MIC80 (Pichia kudriavzevii [23]): 15.6 µM (≈ 6.3 µg/mL); MIC80 (Candida albicans [24]): 3.9 µM (≈ 1.57 µg/mL)
O=C1OC(COc2cccc(Br)c2)C=C1c1ccc(Br)cc1 (centres undefined) | 15.6 (≈ 6.62 µg/mL) | 0.97 (≈ 0.411 µg/mL) | 15.6 (≈ 6.62 µg/mL) | 7.81 (≈ 3.31 µg/mL) | 1.95 (≈ 0.827 µg/mL) | 7.81 (≈ 3.31 µg/mL) | 31.2 (≈ 13.3 µg/mL) | 1.95 (≈ 0.827 µg/mL) | 7.81 (≈ 3.31 µg/mL) | 7.81 (≈ 3.31 µg/mL) | 1.95 (≈ 0.827 µg/mL) | 3.9 (≈ 1.65 µg/mL) | 62.5 (≈ 26.5 µg/mL) | 7.81 (≈ 3.31 µg/mL) | 1.95 (≈ 0.827 µg/mL) | 15.6 (≈ 6.62 µg/mL) | 7.81 (≈ 3.31 µg/mL) | 7.81 (≈ 3.31 µg/mL) | 15.6 (≈ 6.62 µg/mL) | 1.95 (≈ 0.827 µg/mL) | MIC80 (Lichtheimia corymbifera [21]): 62.5 µM (≈ 26.5 µg/mL); MIC80 (Lichtheimia corymbifera [22]): 31.2 µM (≈ 13.3 µg/mL); MIC80 (Pichia kudriavzevii [23]): 15.6 µM (≈ 6.62 µg/mL); MIC80 (Candida albicans [24]): 3.9 µM (≈ 1.65 µg/mL)
O=C1OC(COc2ccc(I)cc2)C=C1c1ccc(Br)cc1 (centres undefined) | 31.2 (≈ 14.7 µg/mL) | 0.48 (≈ 0.226 µg/mL) | 7.81 (≈ 3.68 µg/mL) | 7.81 (≈ 3.68 µg/mL) | 1.95 (≈ 0.919 µg/mL) | 15.6 (≈ 7.36 µg/mL) | > 500 | 1.95 (≈ 0.919 µg/mL) | 31.2 (≈ 14.7 µg/mL) | 31.2 (≈ 14.7 µg/mL) | 3.9 (≈ 1.84 µg/mL) | 3.9 (≈ 1.84 µg/mL) | 500 (≈ 236 µg/mL) | 7.81 (≈ 3.68 µg/mL) | 1.95 (≈ 0.919 µg/mL) | > 500 | 31.2 (≈ 14.7 µg/mL) | 7.81 (≈ 3.68 µg/mL) | 31.2 (≈ 14.7 µg/mL) | 3.9 (≈ 1.84 µg/mL) | IC50 (CCRF-CEM): 1.19 µM; IC50 (HeLa S3): 4 µM; IC50 (HL-60): 7.22 µM; MIC80 (Lichtheimia corymbifera [21]): > 500 µM; MIC80 (Lichtheimia corymbifera [22]): > 500 µM; MIC80 (Pichia kudriavzevii [23]): > 500 µM; MIC80 (Candida albicans [24]): 3.9 µM (≈ 1.84 µg/mL)
O=C1OC(COc2ccccc2)C=C1c1ccc(Br)cc1 (centres undefined) | 7.81 (≈ 2.7 µg/mL) | 0.97 (≈ 0.335 µg/mL) | 15.6 (≈ 5.39 µg/mL) | 7.81 (≈ 2.7 µg/mL) | 1.95 (≈ 0.673 µg/mL) | 7.81 (≈ 2.7 µg/mL) | 31.2 (≈ 10.8 µg/mL) | 1.95 (≈ 0.673 µg/mL) | 15.6 (≈ 5.39 µg/mL) | 7.81 (≈ 2.7 µg/mL) | 1.95 (≈ 0.673 µg/mL) | 1.95 (≈ 0.673 µg/mL) | 31.2 (≈ 10.8 µg/mL) | 7.81 (≈ 2.7 µg/mL) | 1.95 (≈ 0.673 µg/mL) | 31.2 (≈ 10.8 µg/mL) | 7.81 (≈ 2.7 µg/mL) | 3.9 (≈ 1.35 µg/mL) | 15.6 (≈ 5.39 µg/mL) | 3.9 (≈ 1.35 µg/mL) | IC50 (CCRF-CEM): 1.09 µM; IC50 (HeLa S3): 4.67 µM; IC50 (HL-60): 4.37 µM; MIC80 (Lichtheimia corymbifera [21]): 500 µM (≈ 173 µg/mL); MIC80 (Lichtheimia corymbifera [22]): 125 µM (≈ 43.1 µg/mL); MIC80 (Pichia kudriavzevii [23]): 31.2 µM (≈ 10.8 µg/mL); MIC80 (Candida albicans [24]): 1.95 µM (≈ 0.673 µg/mL)
O=C1OC(COc2ccc(O)cc2)C=C1c1ccc(Br)cc1 (centres undefined) | 7.81 (≈ 2.82 µg/mL) | 0.97 (≈ 0.35 µg/mL) | 7.81 (≈ 2.82 µg/mL) | 3.9 (≈ 1.41 µg/mL) | 1.95 (≈ 0.704 µg/mL) | 7.81 (≈ 2.82 µg/mL) | 15.6 (≈ 5.64 µg/mL) | 1.95 (≈ 0.704 µg/mL) | 7.81 (≈ 2.82 µg/mL) | 7.81 (≈ 2.82 µg/mL) | 1.95 (≈ 0.704 µg/mL) | 1.95 (≈ 0.704 µg/mL) | 15.6 (≈ 5.64 µg/mL) | 7.81 (≈ 2.82 µg/mL) | 1.95 (≈ 0.704 µg/mL) | 15.6 (≈ 5.64 µg/mL) | 7.81 (≈ 2.82 µg/mL) | 3.9 (≈ 1.41 µg/mL) | 7.81 (≈ 2.82 µg/mL) | 1.95 (≈ 0.704 µg/mL) | MIC80 (Lichtheimia corymbifera [21]): 62.5 µM (≈ 22.6 µg/mL); MIC80 (Lichtheimia corymbifera [22]): 15.6 µM (≈ 5.64 µg/mL); MIC80 (Pichia kudriavzevii [23]): 15.6 µM (≈ 5.64 µg/mL); MIC80 (Candida albicans [24]): 1.95 µM (≈ 0.704 µg/mL)

From ChEMBL document CHEMBL1157589, “Antifungal 3,5-disubstituted furanones: From 5-acyloxymethyl to 5-alkylidene derivatives” (Bioorg Med Chem, 2010)
